From ChEMBL document CHEMBL5500359, “Identification of a new bisindolinone arresting IGROV1 cells proliferation” (Eur J Med Chem, 2024)

How the values were obtained:
Breast cancer cell line [1] = assay: Cytotoxicity against human Breast cancer cells incubated for 48 hrs by SRB assay; assay type: functional
Outline: (§1)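 NCI-60 five-concentration screen: lines seeded 5×10^3–4×10^4 cells/well depending on line; compound diluted in fresh medium at scalar concentrations 0–100 or 0–1000 μM; 48 h exposure, in situ fixation, sulforhodamine B protein staining, optical density read; GI50, TGI and LC50 per NCI procedures; panel mean = mean graph midpoint.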

Colon carcinoma cell [2] = assay: Cytostatic activity against human Colon carcinoma cells incubated for 48 hrs by SRB assay; assay type: functional; outline: as §1
Renal cancer cell line [3] = assay: Cell growth inhibition of human Renal cancer cells incubated for 48 hrs by SRB assay; assay type: functional; outline: as §1
Breast cancer cell line [4] = assay: Cytostatic activity against human Breast cancer cells incubated for 48 hrs by SRB assay; assay type: functional; outline: as §1
Melanoma cell line [5] = assay: Cell growth inhibition of human Melanoma cells incubated for 48 hrs by SRB assay; assay type: functional; outline: as §1
CNS carcinoma cell [6] = assay: Cell growth inhibition of human CNS carcinoma cells incubated for 48 hrs by SRB assay; assay type: functional; outline: as §1
[7] = Cytotoxicity against human Leukemia cancer cells incubated for 48 hrs by SRB assay; assay type: functional; settings: Leukemia cell, read-out: LC50 (the source's name)
Outline: (§2)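 NCI DTP five-concentration screen. Cells were seeded at 5 × 10³–4 × 10⁴ cells/well, depending on the line. Compounds were diluted in fresh medium and added at scalar concentrations over 0–1000 µM or 0–100 µM. After 48 h the cells were fixed in situ, stained with sulforhodamine B, and optical density was read. GI50, TGI and LC50 were derived by NCI procedures, and the panel mean is the mean graph midpoint.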

[8] = Cell growth inhibition of human Leukemia cancer cells incubated for 48 hrs by SRB assay; assay type: functional; outline: as §1
Ovarian cancer cell line [9] = assay: Cytostatic activity against human Ovarian cancer cells incubated for 48 hrs by SRB assay; assay type: functional; outline: as §1
Melanoma cell line [10] = assay: […] against human Melanoma cells incubated for 48 hrs by SRB assay; assay type: functional; settings: read-out: LC50 (the source's name); outline: as §2
Renal cancer cell line [11] = assay: Cytostatic activity against human Renal cancer cells incubated for 48 hrs by SRB assay; assay type: functional; outline: as §1
Breast cancer cell line [12] = assay: Cell growth inhibition of human Breast cancer cells incubated for 48 hrs by SRB assay; assay type: functional; settings: read-out: LC50 (the source's name); outline: as §2
[13] = tested on: Panel NCI-60 (60 carcinoma cell lines); assay: Cell growth inhibition of human Panel NCI-60 (60 carcinoma cell lines) incubated for 48 hrs by SRB assay; assay type: functional; outline: as §1
CNS carcinoma cell [14] = assay: Cytostatic activity against human CNS carcinoma cells incubated for 48 hrs by SRB assay; assay type: functional; outline: as §1
Ovarian cancer cell line [15] = assay: Cytotoxicity against human Ovarian cancer cells incubated for 48 hrs by SRB assay; assay type: functional; outline: as §1
NSCLC = assay: Cell growth inhibition of human NSCLC cells incubated for 48 hrs by SRB assay; assay type: functional; outline: as §1
Prostatic carcinoma cell = assay: Cell growth inhibition of human Prostate carcinoma cells incubated for 48 hrs by SRB assay; assay type: functional; outline: as §1
Colon carcinoma cell [16] = assay: Cytotoxicity against human Colon carcinoma cells incubated for 48 hrs by SRB assay; assay type: functional; outline: as §1
[17] = tested on: Panel NCI-60 (60 carcinoma cell lines); assay: Cytostatic activity against human Panel NCI-60 (60 carcinoma cell lines) incubated for 48 hrs by SRB assay; assay type: functional; outline: as §1
[18] = Cytostatic activity against human Leukemia cancer cells incubated for 48 hrs by SRB assay; assay type: functional, Leukemia cell; outline: as §1

Row | Compound | GI (Breast cancer cell line [1]) [µM] | TGI (Colon carcinoma cell [2]) [µM] | GI50 (Renal cancer cell line [3]) [µM] | TGI (Breast cancer cell line [4]) [µM] | GI (Melanoma cell line [5]) [µM] | GI50 (CNS carcinoma cell [6]) [µM] | CC50 [7] [µM] | GI50 [8] [µM] | TGI (Ovarian cancer cell line [9]) [µM] | CC50 (Melanoma cell line [10]) [µM] | GI (Renal cancer cell line [11]) [µM] | CC50 (Breast cancer cell line [12]) [µM] | GI50 [13] [µM] | GI (CNS carcinoma cell [14]) [µM] | GI (Ovarian cancer cell line [15]) [µM] | GI (NSCLC) [µM] | GI (Prostatic carcinoma cell) [µM] | GI (Colon carcinoma cell [16]) [µM] | GI [17] [µM] | GI [18] [µM]
1 | CC(C)(C)c1cc(/C=C2/C(=O)Nc3ccc(F)cc32)c(O)c(/C=C2/C(=O)Nc3ccc(F)cc32)c1 | 46.77 | 14.8 | 4.68 | 19.5 | 3.02 | 2.95 | 60.3 | 3.09 | 15.8 | 9.77 | 14.13 | 3.8 | 3.8 | 12.02 | 47.86 | 4.17 | 3.89 | 42.66 | 13.8 | 12.02
2 | O=C1Nc2cccc(F)c2/C1=C\c1cccc(/C=C2/C(=O)Nc3cccc(F)c32)c1 | 16.98 | 3.31 | 1.86 | 6.17 | 1.7 | 1.82 | 100 | 1.23 | 7.59 | 3.72 | 4.17 | 2 | 1.91 | 4.27 | 33.88 | 2.4 | 2.14 | 6.76 | 5.13 | 6.92
3 | COc1ccc(OC)c2c1NC(=O)/C2=C/c1cccc(/C=C2/C(=O)Nc3c(OC)ccc(OC)c32)c1 |  | 63.1 | 7.08 | 81.3 | 7.24 | 4.68 |  | 2.69 | 69.2 | 61.7 | 81.28 | 5.37 | 5.89 | 100 |  | 9.33 | 5.89 |  | 72.44 | 95.5
4 | CC(C)(C)c1cc(/C=C2/C(=O)Nc3cccc(F)c32)c(O)c(/C=C2/C(=O)Nc3cccc(F)c32)c1 | 33.88 | 6.46 | 2.45 | 8.51 | 2.29 | 2.09 | 22.9 | 1.58 | 5.89 | 5.5 | 7.24 | 2.04 | 2.14 | 6.46 | 15.49 | 2.14 | 2.75 | 16.98 | 6.46 | 4.79
5 | Cc1cc2c(cc1O)/C(=C\c1cc(C(C)(C)C)cc(C=O)c1O)C(=O)N2 | 77.62 | 11.5 | 2.57 | 14.8 | 1.78 | 1.2 | 81.3 | 0.68 | 9.55 | 5.75 | 11.48 | 1.82 | 1.91 | 10 | 56.23 | 3.47 | 0.87 | 38.02 | 8.91 | 3.72
6 | O=C1Nc2cc(Cl)ccc2/C1=C\c1cccc(/C=C2/C(=O)Nc3cc(Cl)ccc32)c1 | 37.15 | 4.68 | 3.09 | 6.92 | 2.19 | 2.29 | 100 | 2.4 | 8.91 | 5.25 | 8.51 | 2.45 | 2.57 | 5.89 | 44.67 | 3.39 | 2.14 | 11.22 | 7.59 | 11.22
7 | O=C1Nc2ccc(F)cc2/C1=C\c1cccc(/C=C2/C(=O)Nc3ccc(F)cc32)c1 |  |  | 1.58 |  | 1.58 | 1.35 | 7.41 | 1.66 |  | 10.2 | 3.47 | 9.33 | 1.62 | 3.24 | 32.4 | 1.82 | 1.48 | 9.33 | 4.47 | 9.77
8 | CC[C@]1(O)C[C@H]2CN(CCc3c([nH]c4ccccc34)[C@@](C(=O)OC)(c3cc4c(cc3OC)N(C=O)[C@H]3[C@@](O)(C(=O)OC)[C@H](OC(C)=O)[C@]5(CC)C=CCN6CC[C@]43[C@@H]65)C2)C1 [VINCRISTINE] |  |  | 0.32 |  | 0.16 | 0.13 |  | 0.1 |  |  |  | 0.32 | 0.2 |  |  | 0.25 | 0.13 |  |  | 
9 | COc1ccc2[nH]c(Cl)c(/C=C3/C(=O)N(C)c4cc5c(cc43)/C(=C\c3c(Cl)[nH]c4ccc(OC)cc34)C(=O)N5C)c2c1 | 21.88 | 4.68 | 1.78 | 6.31 | 2.04 | 1.74 | 89.1 | 2.24 | 4.69 | 4.9 | 4.47 | 3.16 | 2.04 | 4.07 | 12.59 | 1.78 | 1.95 | 11.75 | 4.9 | 6.17
10 | O=C1Nc2ccc(Cl)cc2/C1=C\c1ccc2ccc3ccc(/C=C4/C(=O)Nc5ccc(Cl)cc54)nc3c2n1 |  | 7.41 | 2.29 | 29.5 | 2.19 | 2.15 |  | 3.09 | 29.5 | 11.5 | 17.38 | 3.09 | 2.63 | 9.33 | 69.18 | 2.57 | 2.45 | 31.62 | 18.2 | 83.18
11 | COc1cc2c(c(OC)c1OC)/C(=C\c1ccc3ccc4ccc(/C=C5/C(=O)Nc6cc(OC)c(OC)c(OC)c65)nc4c3n1)C(=O)N2 |  | 5.23 | 26.3 | 64.6 | 18.62 | 13.8 |  | 4.27 | 93.3 | 85.1 | 74.13 | 10 | 12.9 | 67.61 |  | 14.45 | 3.39 |  | 70.79 | 
12 | COc1ccc2c(c1)/C(=C\c1ccc3ccc4ccc(/C=C5/C(=O)N(C)c6ccc(OC)cc65)nc4c3n1)C(=O)N2C | 64.57 | 6.31 | 2.34 | 18.6 | 2.14 | 3.16 |  | 3.16 | 28.2 | 4.79 | 5.89 | 3.09 | 2.63 | 17.78 | 89.13 | 2.57 | 2.57 | 13.49 | 12.88 | 56.23
13 | COc1cc2c(cc1C)NC(=O)/C2=C/c1ccc2ccc3ccc(/C=C4/C(=O)Nc5cc(C)c(OC)cc54)nc3c2n1 |  | 10.2 | 6.31 | 25.7 | 6.03 | 8.51 |  | 2.51 | 38.9 | 17.8 | 29.51 | 3.98 | 5.13 | 40.74 | 77.62 | 6.76 | 2.95 | 46.77 | 26.3 | 22.91
14 | CN(C)c1ccc2[nH]c(Cl)c(/C=C3/C(=O)N(C)c4cc5c(cc43)/C(=C\c3c(Cl)[nH]c4ccc(N(C)C)cc34)C(=O)N5C)c2c1 |  |  | 9.77 |  | 27.54 | 7.08 |  | 17 |  |  |  | 4.17 | 14.5 |  |  | 18.2 | 10.72 |  |  | 
